The list is not random: actives were taken first. Their share in the collection is about 4%.
TAAR1 ag: human TAAR1 agonists, primary screen, Fluo-8 calcium fluorescence, CHO RD-HGA16 cells; Trace amine-associated receptor 1 (Homo sapiens), Q96RJ0; vehicle wells 0%, saturating PEA agonist 100%; activation, % at 3 µM; 360,000 tested, 0.99% active; AID 624467, 2012;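 active means activation above the mean activation of all test compounds in the run plus 3 SD, cut at about 38% in these data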
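Assay system: CHO-derived RD-HGA16 cells with stable Gα16 and human TAAR1; timing: 17-24 h seeding, 75 min 37 °C dye, 30 min RT; read-out: % activation from peak over basal fluorescence ratio, DMSO-to-PEA scaled; measured by: kinetic Fluo-8 calcium fluorescence; benchmarks: low control DMSO, high control PEA (EC100); doses: 3 µM single concentration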
OX1R antag-1: OX1R (HCRTR1) antagonists, primary screen, fluorescence, CHO/OX1R cells, Fluo-8 calcium, orexin A | Fluo-8 calcium fluorescence | AID 434989, 2010 | 330,000 tested, 0.43% active | inhibition, % at 5 µM | Orexin/Hypocretin receptor type 1 (Homo sapiens), O43613;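 active means inhibition above its plate's threshold, mean inhibition of all tested compounds on the plate plus 3 SD, cut at about 37% in these data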;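 further: 0% = orexin A challenge wells and 100% = SB-334867-A antagonist wells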
Target sequence (O43613 whole entry, looked up): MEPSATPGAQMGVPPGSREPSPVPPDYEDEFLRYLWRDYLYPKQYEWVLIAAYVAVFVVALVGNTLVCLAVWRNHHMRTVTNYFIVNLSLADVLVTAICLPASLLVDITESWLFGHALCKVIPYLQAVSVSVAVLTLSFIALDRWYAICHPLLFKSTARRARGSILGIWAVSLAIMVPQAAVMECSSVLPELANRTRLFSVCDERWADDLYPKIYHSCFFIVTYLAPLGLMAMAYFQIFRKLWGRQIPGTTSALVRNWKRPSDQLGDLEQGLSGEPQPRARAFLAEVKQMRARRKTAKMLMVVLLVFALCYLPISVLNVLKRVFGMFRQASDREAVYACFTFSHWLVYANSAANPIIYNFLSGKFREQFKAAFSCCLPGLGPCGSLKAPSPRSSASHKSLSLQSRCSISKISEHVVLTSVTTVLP
CHO parental Ca: ATP-evoked calcium signal inhibitors, parental CHO, primary screen, counter-screen for OX1R antagonist project, cell-based, fluorescence, Fluo-8 calcium dye | parental CHO-K1, ATP-induced calcium, Fluo-8 fluorescence | inhibition, % at 5.6 µM | 330,000 tested, 0.63% active | AID 463079, 2010;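 active means inhibition above that plate's mean sample inhibition plus 3 SD, cut at about 26% in these data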;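 further: 0% = ATP-challenged DMSO wells and 100% = DMSO wells without ATP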
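Test system: untransfected parental CHO cell line. Compound: one dose, 5.6 µM nominal. Detection: intracellular calcium via Fluo-8 no-wash fluorescent dye. Measure: % inhibition. Benchmarks: ATP-challenged DMSO wells low, unchallenged DMSO wells high.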
OX1R antag-2: antagonists of human orexin 1 receptor (OX1R) | Orexin/Hypocretin receptor type 1 (Homo sapiens), O43613 | OX1R-expressing cells, FRET antagonist read-out | inhibition, % at 6.6 µM | 330,000 tested, 1.8% active | AID 485270, 2010; in the data active means inhibition mostly above about 38%, no sharp cut-off; inactive means mostly below about 40%;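 further: 0% = agonist challenge alone and 100% = reference antagonist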
TAAR1 antagonist: human TAAR1 antagonists, primary screen, Fluo-8 calcium fluorescence, CHO RD-HGA16 cells; Trace amine-associated receptor 1 (Homo sapiens), Q96RJ0; antagonist; inhibition, % at 3 µM; 360,000 tested, 1.5% active; AID 624466, 2012;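 active means inhibition above a per-plate cutoff, the mean inhibition of test compounds on that plate plus 3 SD, cut at about 49% in these data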;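 further: 0% = DMSO plus EC80 beta-PEA response and 100% = DMSO alone without agonist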
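test system = CHO RD-HGA16 cells bearing hTAAR1 | replication = singlicate | controls = DMSO-only wells and EC80 β-PEA-stimulated wells | reagent = EC80 β-phenethylamine stimulus | read-out basis = percent inhibition of PEA-evoked calcium signal, max/basal emission ratio | schedule = seeding 17-24 h prior, 75-min 37 °C, 30-min RT dye loading | signal = kinetic Fluo-8 calcium fluorescence measurement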
* = called active by the depositor; nt = not tested or not shown; ! = not confirmed by another sample.

SMILES	TAAR1 ag	OX1R antag-1	CHO parental Ca	OX1R antag-2	TAAR1 antagonist
O=C(Nc1ccc(Cl)c(Cl)c1)C1=Cc2ccccc2OC1	9	21	1	41	60*
O=C1c2ccc([N+](=O)[O-])cc2C(=O)N1CNc1ccccn1	2	-6	13	61*	-13
COCCCNC(=O)c1cc2c(=O)n3cc(C)ccc3nc2nc1NCC1CCCO1 (stereo not given)	nt	-16	-13	105*	nt
O=C(Nc1ccc(C(=O)O)cc1)Nc1cccc([N+](=O)[O-])c1	11	-14	-11	18	3
CCOc1ccccc1N1CCN(C/C=C/c2ccc(N(C)C)cc2)CC1	37*	-40	-35	42	-9
CCCC(=O)Nc1ccc(C(=O)NNC(=O)c2cccc([N+](=O)[O-])c2)cc1	2	-11	1	31	-2
O=C(CCC(=O)N1CCN(S(=O)(=O)c2ccc([N+](=O)[O-])cc2)CC1)N1CCOCC1	3	10	-3	48*	14
O=C(Nc1ccccc1Cl)c1ccccc1CC(O)(c1ccccc1)c1ccccc1	2	nt	nt	nt	54*
CCCCCCCCN1C(=O)[C@@H](CC(=O)NCCC(C)C)C[C@@]2(C(=O)OC)C1=C[C@H](C1CCCC1)O[C@@H]2C	-1	nt	nt	nt	-29
CCc1ccc(S(=O)(=O)NCc2csc(-c3cccnc3)n2)s1	2	8	-21	64*	17
CCCOC(=O)c1cccc(NC(=O)COc2ccc([N+](=O)[O-])cc2)c1	-1	24	32*	34	20
CNC(=O)COC(=O)c1ccccc1NC(=O)c1ccco1	0	-5	-14	27	-14
O=C(Nc1ccccn1)c1cc2ccccc2o1	5	-9	-13	7	5
COc1ccc(N/N=C(\C#N)C(N)=O)cc1	-1	-6	-12	12	10
C[C@@H]1CN(C(=O)OC(C)(C)C)CCN1c1ccc(N2CCS(=O)(=O)CC2)c(C#N)c1	12	nt	nt	nt	16
O=C(Nc1ccccc1)c1nc[nH]c1C(=O)NCCCNC(=O)c1[nH]cnc1C(=O)Nc1ccccc1	19	11	-11	4	54*
COc1ccc(NC(=O)c2c(Nc3ccccc3)sc(C(=O)c3ccc(F)cc3)c2N)cc1	10	14	31*	19	34
COc1ccc(CCNC(=O)CCNS(=O)(=O)c2cccc3nonc23)cc1OC	4	-14	-9	40	-4
O=C(N/N=C/c1ccc(COc2ccc(Br)cc2)o1)c1ccc2c(c1)OCO2	-1	nt	nt	nt	-11
Cc1cc(C)c(S(=O)(=O)Nc2cc(SCC(=O)O)c(O)c3ccccc23)cc1C	nt	-15	-17	58*	nt
COc1ccc(/C=N/NC(=O)c2cc(-c3ccccc3)nc3ccccc23)cc1O	6	-16	-50	4	40
Cc1cccc(CC(=O)NCC(=O)NCc2cc(=O)n(C)c(=O)n2C)c1	3	-1	9	-3	-22
CCCCn1c(N)c(Sc2ccccc2[N+](=O)[O-])c(=O)[nH]c1=O	7	-23	-5	55*	-4
CC(C)C(=O)N(c1ccc2oc(=O)sc2c1)S(=O)(=O)c1cccs1	7	-2	-6	16	-16
COc1ccc(OC)c(NC(=O)c2cc(-c3ccc(F)cc3OC(C)C)n[nH]2)c1	3	nt	nt	nt	41
SMILES	TAAR1 ag	OX1R antag-1	CHO parental Ca	OX1R antag-2	TAAR1 antagonist
COc1ccc2sc(-c3ccc(SC)cc3)c(-c3ccc(O)cc3)c2c1	20	39	17	15	58*
CN(C)C(=O)c1ccc(Nc2nc(-c3cccs3)nc3ccccc23)cc1	9	-23	9	40	51*
O=C(O)CC(Sc1ccc(Cl)cc1)C(=O)Nc1ccccc1 (stereo not given)	1	nt	nt	nt	2
CC(NC(=O)c1cc(COc2ccc3ncccc3c2)on1)c1ccc(F)cc1 (stereo not given)	26	43*	51*	56	3
COc1cc(-c2cc(C(=O)NCc3ccc(S(N)(=O)=O)cc3)c3ccccc3n2)cc(OC)c1OC	1	-20	-19	-10	32
CC1Sc2ccc(S(=O)(=O)CCC(=O)N3CCN(c4cccc(Cl)c4)CC3)cc2NC1=O (stereo not given)	10	13	34*	14	50*
CC1=C(C(=O)N(C(C)C)C(C)C)CC(CC(=O)NCCCCc2ccccc2)C(=O)N1Cc1ccc(C(C)(C)C)cc1 (stereo not given)	-2	nt	nt	nt	-26
Cc1c(CCCl)c(Cl)n2c(nc3ccccc32)c1C#N	1	nt	nt	nt	-7
CCN(C(=O)COC(=O)Cn1c(=O)oc2ccccc21)c1c(N)n(Cc2ccccc2)c(=O)[nH]c1=O	12	nt	nt	nt	16
Cc1[nH]n(-c2ccc([N+](=O)[O-])cc2)c(=O)c1C=NCCN1CCN(C(=O)C(C)C)CC1	3	-8	27*	18	11
CC(C)[C@H](NS(=O)(=O)c1cccc(C(F)(F)F)c1)C(=O)OCC(N)=O	2	-7	-5	18	-7
COc1cc2c(C(=O)N3CCN(C)CC3)c(C)n(-c3ccccc3)c2cc1Br	9	-12	-25	6	-3
CC1(C(=O)NC2CCN(Cc3ccccc3)CC2)CCN1Cc1ccc2ccccc2c1 (stereo not given)	3	nt	nt	nt	-1
O=C(Cc1ccccc1)Nc1scc(-c2ccccc2)c1C(=O)N1CCOCC1	nt	-26	-22	17	nt
COc1ccc(NC(=O)C(C)N2c3cccc4cccc(c34)S2(=O)=O)cc1OC (stereo not given)	4	-1	41*	26	8
CCOc1ccc(/C=C2\CCCc3c2nc2ccccc2c3C(=O)O)cc1OC	nt	30	30*	82*	nt
N#CC1=C(N)C2=C(N3CCCCC3)CCCC2C1(C#N)C#N (stereo not given)	nt	-18	10	20	nt
Cc1ccc(C(=O)N2CCN(c3ccccn3)CC2)cc1	0	-16	-7	15	-30
CC(C)(C)C(=O)OCCNc1nc(-c2ccccc2)nc2ccccc12	0	-13	-17	72*	28
O=C(N/N=C/c1ccc[nH]1)c1ccc(COc2cccc3cccnc23)cc1	6	-16	-3	20	39
Cc1ccc(C(=O)N/C(=C\c2ccc(-c3cccc([N+](=O)[O-])c3)o2)C(=O)NC(C)(C)C)cc1	7	1	-17	74*	31
O=C(Nc1ccc(Br)c(C(F)(F)F)c1)c1ccc(C(F)(F)F)cc1	3	60*	40*	62*	6
O=c1/c(=C\c2cc([N+](=O)[O-])cc([N+](=O)[O-])c2O)sc2nc3ccccc3n12	nt	6	0	72*	nt
CCCCCCCCN1C(=O)[C@@H](CC(=O)NCCCN2CCCC2=O)C[C@@]2(C(=O)OC)C1=C[C@H](C1CCCC1)O[C@@H]2C	3	nt	nt	nt	-46
Nc1nc(-c2ccccc2)[nH]c(=O)c1N=O	6	-16	-4	58*	-14

Assay outcomes as filed in PubChem BioAssay.
